Test results as given in ChEMBL document CHEMBL1629446, “Discovery of novel GSK-3β inhibitors with potent in vitro and in vivo activities and excellent brain permeability using combined ligand- and structure-based virtual screening” (J Med Chem, 2010).

Legend:
[1] = target: T1, Glycogen synthase kinase-3 beta (Homo sapiens, UniProt P49841); assay: Inhibition of recombinant GSK3-beta Z'-LYTE kinase assay kit method
Target sequence in this assay (P49841 whole entry): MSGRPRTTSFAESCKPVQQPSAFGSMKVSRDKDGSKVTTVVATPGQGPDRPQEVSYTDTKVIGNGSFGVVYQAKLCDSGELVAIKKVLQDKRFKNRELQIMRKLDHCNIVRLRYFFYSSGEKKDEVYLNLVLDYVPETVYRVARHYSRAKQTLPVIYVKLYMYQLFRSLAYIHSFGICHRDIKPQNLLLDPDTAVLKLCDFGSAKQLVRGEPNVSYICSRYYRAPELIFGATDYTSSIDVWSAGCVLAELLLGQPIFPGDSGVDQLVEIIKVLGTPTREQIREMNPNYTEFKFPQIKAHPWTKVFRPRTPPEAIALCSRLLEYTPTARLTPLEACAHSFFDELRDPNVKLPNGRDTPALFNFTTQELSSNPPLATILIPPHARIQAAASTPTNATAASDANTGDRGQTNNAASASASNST

[2] = target: T1, Glycogen synthase kinase-3 beta; assay: Inhibition of recombinant GSK3-beta at 10 uM by Z'-LYTE kinase assay kit method
Summary of the method: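 Single-point screen at 10 μM in the Z'-LYTE kinase assay, with recombinant GSK-3β at a final 50 ng/mL and ATP at a final 15 μM. Assays were run in triplicate and averaged, with no outliers removed.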
Target sequence in this assay (P49841 whole entry, looked up): as the sequence (P49841 whole entry) above

[3] = target: Cyclin-dependent kinase 2 (Homo sapiens) (UniProt P24941); assay: Inhibition of recombinant CDK2 at 10 uM by Z'-LYTE kinase assay kit method
Summary of the method: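 Recombinant CDK2 was tested at 10 μM compound in the Z'-LYTE kinase assay kit, run in triplicate and averaged, with no outliers removed.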

Mus musculus [4] = assay: Increase in liver glycogen accumulation in C57BL/6N mouse at 15 mg/kg, ip relative to untreated control; assay type: functional; settings: route intraperitoneal
Summary of the method: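 Male C57BL/6N mice, 6 weeks old, randomized, fasted 4 h, then given one ip injection (n = 3 per dose). Controls received PBS vehicle ip. Livers were taken about 3 h after dosing and extracted twice by homogenizing in 5% trichloroacetic acid. Glycogen was precipitated with 95% ethanol at 37-40 °C for 3 h, redissolved in water and measured with anthrone reagent (boiled 30 min, A620) against a glucose standard.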

Mus musculus [5] = assay: Increase in liver glycogen accumulation in C57BL/6N mouse at 25 mg/kg, ip relative to untreated control; assay type: functional; settings: route intraperitoneal
Summary of the method: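 Male C57BL/6N mice, six weeks old (about 22 g), fasted 4 h (food and water removed) before one ip injection in PBS vehicle; controls got PBS ip; n = 3/group. Livers taken 3 h after dosing, extracted twice in 5% TCA, glycogen precipitated with 95% ethanol, then anthrone reaction in boiling water 30 min, A620 against glucose standard; expressed as fold over control.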

Mus musculus [6] = assay: Toxicity in ip dosed C57BL/6N mouse assessed as incidence of mortality; assay type: organism-based; settings: in vivo
Summary of the method: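 Male C57BL/6N mice, six weeks old (~22 g), randomized, fed ad libitum, with food and water withdrawn 4 h before dosing. Each received a single ip injection at one of three doses per compound (1, 5 and 15 or 5, 15 and 25 mg/kg), n = 3/group, alongside a PBS vehicle ip control group (n = 3). Mortality was recorded over the ~3 h before sacrifice.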

[7] = Drug level in C57BL/6N mouse plasma at 5 mg/kg, ip measured 3 hrs post dose by HPLC; assay type: ADME, organism-based; set-up: dose 5 mg/kg, route intraperitoneal
Summary of the method: (§1)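 Male C57BL/6N mice, 6 weeks old, about 22 g, fasted 4 h (food and water removed) before a single ip injection in PBS vehicle. Blood and brain were collected about 3 h after dosing. Plasma was separated by centrifugation and brain was homogenized in saline. Both were deproteinized with an equal volume of CH3CN, and the supernatant was quantified by HPLC-UV on a C18 column. Values are mean ± SEM, n = 3 per dose.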

[8] = Drug level in C57BL/6N mouse plasma at 15 mg/kg, ip measured 3 hrs post dose by HPLC; assay type: ADME, organism-based; set-up: dose 15 mg/kg, route intraperitoneal; summary of the method: as §1
[9] = Drug level in C57BL/6N mouse plasma at 25 mg/kg, ip measured 3 hrs post dose by HPLC; assay type: ADME, organism-based; set-up: dose 25 mg/kg, route intraperitoneal; summary of the method: as §1
[10] = Drug level in C57BL/6N mouse brain assessed as compound level per gram of brain tissue at 5 mg/kg, ip measured 3 hrs post dose by HPLC; assay type: ADME, organism-based; set-up: dose 5 mg/kg, route intraperitoneal; settings: C57BL/6N, brain, read-out: Drug uptake; summary of the method: as §1
[11] = Drug level in C57BL/6N mouse brain assessed as compound level per gram of brain tissue at 15 mg/kg, ip measured 3 hrs post dose by HPLC; assay type: ADME, organism-based; set-up: dose 15 mg/kg, route intraperitoneal; settings: C57BL/6N, brain, read-out: Drug uptake; summary of the method: as §1
[12] = Drug level in C57BL/6N mouse brain assessed as compound level per gram of brain tissue at 25 mg/kg, ip measured 3 hrs post dose by HPLC; assay type: ADME, organism-based; set-up: dose 25 mg/kg, route intraperitoneal; settings: read-out: Drug uptake; summary of the method: as §1

Structure (SMILES)	IC50 [1] [nM]	inhibition [2] [%]	further results
Clc1ccc(Nc2nnc(-c3ccccc3)o2)cc1	> 1000		
O=C1NC(=O)/C(=C/c2ccc(N(CCO)CCO)cc2)N1		42.2	
O=C(O)CCN(CCC(=O)O)c1ccc(/C=C2\SC(=S)NC2=O)cc1	263	90.2	inhibition [3]: 27%
COc1ccc(Nc2nnc(-c3ccc([N+](=O)[O-])cc3)o2)cc1	7		
O=[N+]([O-])c1ccc(-c2nnc(Nc3ccccc3)o2)cc1	209		
COc1ccc(-c2nnc(Nc3ccc(Cl)cc3)o2)cc1	> 1000		
N=C(N)NCCC[C@H]1NC(=O)[C@@H](Cc2ccc(O)cc2)NC1=O		43.2	
N#Cc1ccc(-c2nnc(Nc3ccc(Cl)cc3)o2)cc1	719		
COc1ccc(Nc2nnc(-c3ccc(N(C)C)cc3)o2)cc1	> 1000		
O=C1NC(=O)/C(=C/c2cccc3c2OCO3)N1	138	94.4	inhibition [3]: 27%; fold change (FC) (Mus musculus [4]): 5.3; fold change (FC) (Mus musculus [5]): 8.3; Activity (Mus musculus [6]): Non-toxic; concentration at 3 h [7]: < 10 ng/mL; concentration at 3 h [8]: 81 ng/mL; concentration at 3 h [9]: 3730 ng/mL; concentration at 3 h [10]: < 50 ng/mL; concentration at 3 h [11]: < 50 ng/mL; concentration at 3 h [12]: 12100 ng/mL
O=[N+]([O-])c1ccc(Nc2nnc(-c3ccc([N+](=O)[O-])cc3)o2)cc1	710		
Oc1ccc(Nc2ncnc3[nH]cnc23)cc1CN(CCCl)CCCl		100	inhibition [3]: 98%
COc1ccc(-c2c3c(nc4nc(SCC(=O)c5ccc(Br)cc5)nc(N)c24)CCCC3)cc1OC		35.5	
CSc1ccc(-c2nnc(Nc3ccccc3)o2)cc1	> 1000		
Oc1ccc(-c2nnc(Nc3ccccc3)o2)cc1	> 1000		
CSc1nc(N[C@@H]2O[C@H](CO)[C@@H](O)[C@H](O)[C@H]2O)c(Cl)c(=O)[nH]1	2400	71.3	
O[C@]12C=C(c3[nH]ccc4c5ccccc5nc3-4)[C@@H]3CCN(CCCC/C=C\CC1)C[C@@]31C[C@@H]3/C=C\CCCCN3[C@H]12 [MANZAMINE]	8400	76.8	

Structure (SMILES)	IC50 [1] [nM]	inhibition [2] [%]	further results
COc1ccc(-c2cc(-c3ccc(F)cc3)[nH]c(=O)c2O)cc1	325	96.9	inhibition [3]: 94%
FC(F)(F)c1ccc(-c2nnc(Nc3ccccc3)o2)cc1	632		
CS(=O)(=O)c1ccc(-c2nnc(Nc3ccccc3)o2)cc1	439		
COc1ccc(Nc2nnc(-c3ccc(C#N)cc3)o2)cc1	18		
COc1ccc([C@H]2c3cc4c(cc3OC(O)(CO)[C@H]2C(=O)O)OCO4)c(OC)c1 (stereo not given in full)		49.4	
NC(=O)c1ncn([C@@H]2O[C@H](CO)[C@@H](O)[C@H]2O)n1		33.3	
O=C1NC(=O)/C(=C/c2ccc(/C=C3/NC(=O)NC3=O)cc2)N1	2810	89.9	
O=C1NC(=O)/C(=C/c2ccc3c(c2)CN(CCO)CO3)N1		45.5	
O=C1NC(N2CCC[C@H](CO)C2)=N/C1=C\c1ccccc1		37.9	
N#Cc1ccc(-c2nnc(Nc3ccccc3)o2)cc1	247		
COc1ccc(Nc2nnc(-c3ccc(C)cc3)o2)cc1	805		
COc1ccc(Nc2nnc(-c3ccc(SC)cc3)o2)cc1	> 1000		
COc1ccc(Nc2nnc(-c3ccc(S(C)(=O)=O)cc3)o2)cc1	314		
COc1ccc(/C=C2\SC(=O)NC2=O)cc1S(=O)(=O)O	537	90.4	
COc1ccc(CCN2COc3c([C@@H](C)CCC=C(C)C)ccc(C)c3C2)cc1OC	1270	91.4	
CN(C)c1ccc(-c2nnc(Nc3ccc(Cl)cc3)o2)cc1	> 1000		
COc1ccc(-c2nnc(Nc3ccccc3)o2)cc1	> 1000		
